Measurements pooled from the literature.
Compare with care: the assays were run in different laboratories.
Sample: plasma

C[C@@H](Oc1ccc(S(C)(=O)=O)cc1C(=O)N1C[C@@H]2C[C@]2(c2cc(C(F)(F)F)on2)C1)C(F)(F)F  half-life (human; oral, 10 mg, single dose, fasted, healthy volunteers): 38.1 h
C=CC(=O)NC1CCN(c2ncc3ncnc(Nc4ccc(Oc5ccc6c(c5)ncn6C)c(C)c4)c3n2)CC1  half-life (male human; intravenous, 100 µg, healthy volunteers): 42.7 h
COc1ccc2c(c1)CN(C(=O)CCN1CCC(Cc3ccccc3)CC1)CC[S@@+]2[O-]  half-life (male human; intravenous, 0.15 mg/kg, single dose, healthy volunteers): 6.39 h
Cc1cn([C@H]2C[C@H](N=[N+]=[N-])[C@@H](CO)O2)c(=O)[nH]c1=O  half-life (human; oral, 600 mg, single dose, healthy volunteers): 1.95 h
CC1(C)CC[C@]2(NC(=O)C(C)(F)F)CC[C@]3(C)[C@H](C(=O)C=C4[C@@]5(C)C=C(C#N)C(=O)C(C)(C)[C@@H]5CC[C@]43C)[C@@H]2C1  half-life (human; oral, 150 mg, single dose): 88.3 h
N#Cc1cccc(-c2ccc3ncc(-c4cc(F)cc(F)c4)c(N4CCC(N)CC4)c3c2)c1O  half-life (human; intravenous, 50 µg): 30 h
CC(=O)N(C)[C@H]1CCN(C(=O)c2cnc3c(c2)C[C@](C)(c2ccc(F)cc2)N3)C1  half-life (male human; oral, 30 mg, multiple doses, once daily, steady state): 21.8 h
O=C(COc1ccc(Cl)cc1)NC12CC(c3nnc([C@H]4C[C@@H](OC(F)(F)F)C4)o3)(C1)C2  half-life (human; oral, 145 mg, multiple doses, once daily, healthy volunteers): 37.5 h
CC(C)c1nc(N(C)S(C)(=O)=O)nc(-c2ccc(F)cc2)c1/C=C/[C@@H](O)C[C@@H](O)CC(=O)O  half-life (human; oral, 10 mg): 21.6 h
OC[C@H]1O[C@@H](c2cc(Cc3ccc(C4CC4)cc3)c(Cl)c3c2CCO3)[C@H](O)[C@@H](O)[C@@H]1O  half-life (human; oral, 0.3 mg, single dose, fasted, healthy volunteers): 12.5 h
